Results on 17 compounds are retold here after ChEMBL document CHEMBL1123667, “Molecular modification of anticholinergics as probes for muscarinic receptors. 1. Amino esters of alpha-substituted phenylacetic acid and related analogues” (J Med Chem, 1987).

The species named for assay [1] is Cavia porcellus. In words: Antispasmodic activity against isolated guinea pig ileum with metacholine as a spasmogen according to the method of Magnus. In kind it is functional. The conditions noted are these: read-out: ID50 (the source's name). The method in brief: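 Guinea pig ileum segment in a 25-mL organ bath of Tyrode solution at 37 °C, gassed with 5% CO2–95% O2, equilibrated about 30 min. Repeated standard methacholine chloride challenges (4 × 10^-6 M) confirm a consistent response. Percent inhibition of contraction is measured and ID50 is taken by linear regression.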

For assay [2], the species on record is Cavia porcellus. In words: Potency (isolated guinea pig ileum) relative to adiphenine was determined. The class given is functional.
The next assay is filed under the species Rattus norvegicus. Put plainly: Potency (isolated rat ileum) relative to adiphenine was determined. In kind it is functional.
The target of assay [3] is Muscarinic acetylcholine receptor. Put plainly: Affinity for the Muscarinic acetylcholine receptor. The class given is protein assay, Rattus norvegicus.
For assay [4] the target is unchanged. In words: pA2 value represents the affinity for the Muscarinic acetylcholine receptor and was calculated according to the Ariens and Van Rossum. The class given is protein assay. The method in brief:
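Terminal ileum from male Sprague-Dawley rats (250–300 g) killed by cervical dislocation, in a 10-mL bath of Tyrode solution at 35 °C gassed with 95% O2/5% CO2, equilibrated ≥30 min. Cumulative ACh 0.05–1.0 μg/mL at 3-min intervals gives the control curve. After washout and 30 min, compound is added; 10 min later ACh 1–300 μg/mL is given cumulatively. Contraction is read in mm. pA2 = pAx + log(x − 1), with x the ACh EC50 ratio, by linear regression over two or more experiments at four or more dose levels.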

On to `CCN(CC)CCOC(=O)C(c1ccccc1)(c1ccccc1)C(C)C.Cl`, for which the IC50 in the assay filed under Cavia porcellus [1] (Cavia porcellus, Ileum) turned out to be 1.3 µM. Also, the Relative potency in the assay listed under Cavia porcellus [2] is given as 0.57.
The term pA2 denotes a measure of antagonist potency on a negative log scale. For the compound `CCN(CC)CCOC(=O)C(CC)(c1ccccc1)c1ccccc1.Cl`, the IC50 in the assay listed under Cavia porcellus [1] (Cavia porcellus, Ileum) is 0.33 µM. Moreover, the figures for the Relative potency in the assay filed under Cavia porcellus [2] and in the assay listed under Rattus norvegicus were 2.24 and 0.15, respectively. In assay [3], this compound displayed a pA2 of 6.63.
In the case of `CCN(CC)CCOC(=O)C(CC(C)C)(c1ccccc1)c1ccccc1.Cl`, the IC50 in the assay filed under Cavia porcellus [1] (Cavia porcellus, Ileum) was determined as 1.2 µM. For the same compound, the Relative potency in the assay filed under Cavia porcellus [2] was found to be 0.62.
Consider `CCN(CC)CCOC(=O)C(C)(c1ccccc1)c1ccccc1.Cl`, for which the IC50 in the assay filed under Cavia porcellus [1] (Cavia porcellus, Ileum) was determined as 0.053 µM. For the same compound, the Relative potency in the assay filed under Cavia porcellus [2] is listed as 14; in the assay listed under Rattus norvegicus it was 9. The same compound displayed a pA2 in assay [3] of 8.4.
For `C=C(C(=O)OCCN(CC)CC)c1ccccc1.Cl`, in the assay listed under Rattus norvegicus, the Relative potency is on record as 0.03. In addition, the pA2 in assay [3] amounted to 5.86.
For `CCCCC(C(=O)OCCN(CC)CC)(c1ccccc1)c1ccccc1.Cl`, the IC50 in the assay filed under Cavia porcellus [1] (Cavia porcellus, Ileum) amounted to 2.6 µM. Besides, the Relative potency in the assay listed under Cavia porcellus [2] stood at 0.28.
Consider `CCN(CC)CCOC(=O)C(CCCCO)c1ccccc1.Cl` (racemic), for which, in the assay listed under Cavia porcellus [1], the IC50 is 1.1 µM. This compound had a Relative potency in the assay listed under Cavia porcellus [2] of 0.67.
Turning to `CCN(CC)CCOC(=O)C(CO)c1ccccc1.Cl` (racemic), in assay [4], the pA2 is on record as 7.13. Further, in the assay filed under Cavia porcellus [1], the IC50 came to 0.07 µM. For the same compound, the Relative potency turned out to be 10.57 in the assay filed under Cavia porcellus [2] and 0.48 in the assay listed under Rattus norvegicus.
Turning to `CCN(CC)CCO[C@H]1CCCC[C@@H]1c1ccccc1.Cl` (relative stereo), in the assay listed under Rattus norvegicus, the Relative potency came to 0.09. The pA2 in assay [3] is 6.38.
In the same order, the values of `CCN(CC)CCO[C@@H]1CCCC[C@@H]1c1ccccc1.Cl` (relative stereo) are 0.47 and 7.13.
With `CCN(CC)CCOC(=O)C(CCCCO)c1ccccc1.Cl` (single isomer, unassigned; (+)), the IC50 in the assay listed under Cavia porcellus [1] (Cavia porcellus, Ileum) stood at 1 µM. The same compound displayed a Relative potency in the assay listed under Cavia porcellus [2] of 0.74.
In the assay listed under Rattus norvegicus, `CCN(CC)CCOC(=O)C(COS(=O)(=O)c1ccc(C)cc1)c1ccccc1.Cl` (single isomer, unassigned; (+)) gave a Relative potency of 0.17. In assay [3], this compound came in with a pA2 of 6.67.
On to `CCN(CC)CCOC(=O)C(CO)c1ccccc1.Cl` (single isomer, unassigned; (+)), for which, in the assay filed under Cavia porcellus [1], the IC50 amounted to 0.21 µM. The compound further gave a Relative potency in the assay filed under Cavia porcellus [2] of 3.52.
Compound `CCN(CC)CCOC(=O)C(COS(=O)(=O)c1ccc(C)cc1)c1ccccc1.Cl` (single isomer, unassigned; (-)) gave a Relative potency in the assay listed under Rattus norvegicus of 0.09. For the same compound, the pA2 in assay [3] is recorded as 6.42.
In the case of `CCN(CC)CCOC(=O)C(CO)c1ccccc1.Cl` (single isomer, unassigned; (-)), the IC50 in the assay filed under Cavia porcellus [1] was 0.031 µM. In addition, the Relative potency in the assay filed under Cavia porcellus [2] was 23.87; in the assay filed under Rattus norvegicus it was 0.91. The compound further returned a pA2 in assay [3] of 7.4.
As for `CCN(CC)CCOC(=O)C(c1ccccc1)c1ccccc1.Cl` [ADIPHENINE HYDROCHLORIDE], the IC50 in the assay filed under Cavia porcellus [1] (Cavia porcellus, Ileum) came out at 0.74 µM. For the same compound, the Relative potency in the assay listed under Cavia porcellus [2] and in the assay listed under Rattus norvegicus was 1 in each case. The same compound showed a pA2 in assay [3] of 7.45.
Turning to `CCCC(C(=O)OCCN(CC)CC)(c1ccccc1)c1ccccc1.Cl` [PROADIFEN HYDROCHLORIDE], the IC50 in the assay listed under Cavia porcellus [1] (Cavia porcellus, Ileum) stood at 1.2 µM. Further, in the assay listed under Cavia porcellus [2], the Relative potency is 0.62.
